Source: PubChem BioAssay (several laboratories)
Only a selection was taken, and hits are over-represented in it overall.
Lmaj promast – Leishmania major promastigote growth inhibition, primary screen; Leishmania major promastigotes, resazurin fluorescence viability; inhibition, % at 10 µM; hit rate 9% among 200,000; AID 1063, 2008; in the data active = inhibition above about 50%;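 note: promastigotes grown with compound for 44 hours at 28 °C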
Redox H2O2 prof – compounds producing H2O2 with reducing agent – biochemical, NIH compound library profiling, artefact control for MLSCN library redox annotation, primary screen; DTT-dependent redox cycling H2O2, phenol red/HRP absorbance; 100% = 100 µM peroxide control, 0% = buffer; activation, % at 10 µM; hit rate 0.03% among 200,000;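 active = activation of at least 50% relative to the plate's high and low controls in the primary single-dose screen; inactive = activation below 50%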;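 note: compound incubated with DTT at 0.8 mM final as the reducing agent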
T cruzi repl – inhibitors of intracellular T. cruzi growth, primary screen, luminescence, NIH3T3 host cells; T. cruzi beta-gal in NIH3T3, 90 h; inhibition, % (test concentration not listed); hit rate 1.4% among 300,000;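 active = mean inhibition across valid replicates above about 55%, limit read from the data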;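 note: signal also drops with host cell toxicity which is not excluded here; 0% = plate median of DMSO wells and 100% = zero luminescence signal; higher percent means less beta-gal luminescence so fewer parasites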
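Material: NIH/3T3 host cells with β-galactosidase reporter T. cruzi; Input: 5,000 host fibroblasts per well; Medium: DMEM, 2% fetal bovine serum; Compound: 50 nL DMSO compound solution per well; Schedule: 3 h host attachment, then at least 90 h co-culture; Detection: luminescent β-galactosidase signal after 60 min lysis.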
MPTP block – mitochondrial permeability transition pore inhibitors, primary screen, biochemical, isolated mouse mitochondria, absorbance. AID 602449, 2012. hit rate 1.4% among 360,000. inhibition, % at 10 µM. Ca2+ swelling absorbance, 30 min;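 active = inhibition of 50% or more, scaled per plate between neutral and stimulator controls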;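 note: 0% = DMSO wells given calcium and 100% = 1 mM EGTA wells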
Lipid droplet – inhibitors of hepatocyte lipid droplet formation, primary screen, imaging, high-throughput imaging, BODIPY stain; AML12 mouse hepatocytes, oleate lipid droplets; inhibition, % at 6.5 µM; hit rate 0.4% among 240,000;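 active = lipid droplet intensity inhibited by at least 50%, with more than 500 cells counted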
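Assay system: AML12 mouse liver cells | Compound: 6.5 µM single-point dosing | Schedule: Overnight exposure | Technique: Fluorescence imaging, 20x objective, two fields per well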
* marks the source's active call; other numbers are inactive results; . = no result shown.

SMILES	Lmaj promast	Redox H2O2 prof	T cruzi repl	MPTP block	Lipid droplet
Cc1ccc(-c2nc(C(=O)NCCCN3CCOCC3)cc3c2[nH]c2ccccc23)cc1	.	.	56.6*	-1.4	3.5
c1ccc(COc2ccc(OCCCN3CCCCC3)cc2)cc1	100.2*	0.1	-2.4	19.9	25.4
CC1CCC(C(C)C)C(OC(=O)CSc2nnc(N)s2)C1 (stereo unspecified)	63.7*	2.4	-0.9	-2.7	.
CC(C)N(C)c1ncnc2c1ncn2[C@H]1CN(Cc2ccc3c(c2)OCO3)C[C@@H](CO)O1	.	.	.	0.4	.
N#CC1=C(N)C(C#N)(C#N)C(c2cccnc2)C2CCCC=C12 (stereo unspecified)	33.0	1.7	.	.	.
O=C(NCCC1=CCCCC1)C(=O)NCC1OCCCN1S(=O)(=O)c1ccccc1 (stereo unspecified)	95.7*	0.2	-0.5	1.1	-1.6
COc1ccc(N2CCN(C(CNC(=O)c3cccc(Cl)c3)c3cccnc3)CC2)cc1 (stereo unspecified)	96.2*	-0.1	42.3	1.0	.
O=C(NC(=S)NCCN1CCOCC1)c1ccccc1	-2.7	0.7	-4.6	-0.5	6.0
Nc1ccccc1Nc1cc(-c2ccccc2)nn1-c1ccccc1	27.9	0.0	54.7*	-0.1	9.7
Cc1cc(C)cc(-n2c(N)c(C(=O)Nc3c(C)n(C)n(-c4ccccc4)c3=O)c3nc4ccccc4nc32)c1	76.5*	0.1	56.2*	-0.6	0.7
N#Cc1c(NCCCO)nc(-c2ccccc2)c2c1CCCC2	2.4	-1.2	14.2	-1.3	.
COC(=O)CC1C(=O)NCCN1C(=S)Nc1ccccc1 (stereo unspecified)	-2.1	-0.2	-27.5	17.5	10.5
NC1=NC(=Nc2cccc(S(=O)(=O)N3CCOCC3)c2)c2ccccc21	.	.	-5.5	-0.5	-5.4
Cc1nn(C)cc1CN1CCCC(C(=O)c2ccc(-c3ccccc3)cc2)C1 (stereo unspecified)	89.8*	-0.8	62.1*	0.3	1.7
O=C(c1ccc2c(c1)OCO2)N1CCN(c2ccc(C(F)(F)F)cn2)CC1	76.3*	0.1	-6.7	-1.0	-9.2
Nc1c2c(nc3ccccc13)CCCC2	35.9	0.0	-4.5	.	1.9
CCCCN(C(=O)c1[nH]c(C)c(C(=O)OCC)c1C)c1c(N)n(CCCC)c(=O)[nH]c1=O	.	.	-5.9	0.0	.
O=C(N/N=C/c1ccc(O)cc1O)c1ccc(CN2C(=O)c3cccc4cccc2c34)cc1	100.1*	0.2	53.8	0.0	-30.3
COCCN(C(=O)c1snc(C(N)=O)c1N)C(C(=O)NC1CCCCC1)c1ccc(F)cc1 (stereo unspecified)	.	.	9.2	1.7	-0.4
CCOC(=O)C1CCCCN1S(=O)(=O)c1ccc2c(c1)CC(C)N2C(=O)C1CCC1 (stereo unspecified)	.	.	11.5	4.3	-18.1
CC(C)[C@H](NC(=O)c1ccccc1)C(=O)OCC(=O)Nc1ncc(Cl)cc1Cl	.	.	.	1.4	.
CCN(CC)CCNC(=O)c1ccc(NC(=O)c2c(C)nn(-c3ccc(F)cc3)c2Cl)cc1	.	.	6.3	-1.6	-14.5
CNC(=S)NCCc1cc2c(OC)ccc(OC)c2[nH]c1=O	-5.0	-0.9	-14.4	1.2	-0.4
Cc1ccc(CS(=O)Cc2ccc(C(=O)N3CCN(c4ccc(F)cc4)CC3)o2)cc1 (stereo unspecified)	.	.	10.1	-2.5	-8.4
CCN(CC)CCCOC(=O)c1ccc(OC)cc1O	74.3*	-0.4	83.9*	-0.8	9.7
CC(O)CNc1nc2c(c(=O)n(C)c(=O)n2C)n1Cc1cccc(C(F)(F)F)c1 (stereo unspecified)	4.3	0.8	-2.8	0.0	-1.0
CC(NC(=O)C1CCC(CNS(=O)(=O)c2ccc3c(c2)C(C)(C)C(=O)N3C)CC1)c1ccccc1 (stereo unspecified)	.	.	-14.5	-0.9	0.4
COc1cc(/C=C(\C#N)c2nc(-c3cc4ccccc4oc3=O)cs2)ccc1O	61.1*	0.8	5.6	12.1	5.5
Cc1cccc(NC(=S)N2CCC(N(C)CC3CCCO3)CC2)c1 (stereo unspecified)	85.5*	1.1	17.4	0.0	14.3
